Screening results: PubChem BioAssay, several laboratories
SENP1 FRET inh = blocks the human SENP1 SUMO protease catalytic domain | AID 624204 | Q9P0U3 | inhibition, % at 10 µM | recombinant SENP1 catalytic domain, CyPet-SUMO1-YPet FRET cleavage | actives 0.21% (n = 360,000);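 active = inhibition at least 30% at 10 µM, raw YFP signal under a set limit, fluorescence ratio 0.5 to 1.5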;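 note: 0% = enzyme with DMSO and 100% = no enzyme wells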
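Material – human SENP1 catalytic domain · Input – SENP1 enzyme, 20 pM final · Compound dosing – single concentration of 10 µM compound, 0.5% DMSO final · Timing – enzyme reaction for 50 min at room temperature, dark · Measured by – FRET fluorescence in CFP and YFP emission channels · Control set – no-enzyme wells low, DMSO-plus-enzyme wells high control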
Platelet DG rel = platelet dense granule release activity. human platelet-rich plasma, SFLLRN dense granule ATP release, luminescence. inhibition, %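 (compounds screened at 7.5 µM in platelet-rich plasma)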. actives 0.22% (n = 300,000). AID 1663;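 active = mean replicate score, as percent of positive control, at or above 50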
Myeloid diff 2 = promotes myeloid progenitor differentiation. calls only at 10 µM. actives 1% (n = 360,000). ER-HoxA9 myeloid progenitors, lysozyme-GFP differentiation, flow cytometry;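 active = normalized GFP-positive differentiation at or above the plate's own cutoff, the solvent-only control mean plus 3 SD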;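 note: cells exposed to compound for four days before flow analysis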
VLA-4 inh = inhibition in a human VLA-4 binding assay; actives 0.2% (n = 330,000); inhibition, % (about 7 µM as worked out from the volumes in the protocol); P13612; VLA-4 expressing cells, ligand binding flow cytometry; in the data active = inhibition above about 50%
Myeloid diff CP1 = promotes myeloid progenitor differentiation | shares compounds with Myeloid diff 2 | actives 2% (n = 2,300) | ER-HoxA9 myeloid progenitors, GFP/Mac1 double-positive flow | calls only;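 active = share of green or green-and-red cells above 9 and 9% in run 1 or 4 and 3% in run 2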
GFP autofluor = counter-screen for myeloid differentiation promoters: compound fluorescence. AID 651707. shares compounds with Myeloid diff 2. fluorescence response, % (test concentration not listed). ER-HoxA9 myeloid progenitors, no estrogen, GFP autofluorescence flow cytometry; vehicle wells 0%, positive control 100%. actives 7.4% (n = 2,300);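 active = over 5% cells positive for green fluorescent reporter, or over 2% positive for both it and APC stain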;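 note: range taken on the double positive population between DMSO and positive control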
The depositor's hits bear a star; i = inactive; u = inconclusive; x = no result given; + = active, no number. Most compounds without a hit are left out; they make up all but 1.5% or so of the library.

SMILES	SENP1 FRET inh	Platelet DG rel	Myeloid diff 2	VLA-4 inh	Myeloid diff CP1	GFP autofluor
CC1CC(C)CN(C(=O)c2ccc(C(=O)c3ccccc3)cc2)C1 (stereo not given)	1	-3	i	29	x	x
CCNC(=O)NC1(C(=O)N2CCC(Cc3ccccc3)CC2)CCCCC1	-1	-11	+	-7	i	1
COCCCN(CC(=O)Nc1ccc(F)cc1)S(=O)(=O)c1cccs1	0	x	i	-25	x	x
CCCCC(=O)OCC(=O)c1cc(C)n(-c2c(C)n(C)n(-c3ccccc3)c2=O)c1C	-1	1	i	7	i	0
O=C1CCCc2cc3c(ccc4ccccc43)cc21	-14	x	i	x	x	x
COc1ccc(NC(=O)CSc2nc(-c3ccc(C)cc3)cc(C(F)(F)F)c2C#N)cc1	6	-2	i	0	x	x
CCC(=O)c1cn(CC(=O)Nc2cc(C)ccc2C)c2ccccc12	2	6	i	14	x	x
COc1ccc(C(=O)Nc2cccc(N(C)S(C)(=O)=O)c2)cc1OC	1	-2	i	18	i	0
Cc1ccc(NS(=O)(=O)c2ccc3[nH]c(=O)[nH]c3c2)c(C)c1	-1	-1	u	6	x	x
CC(C(=O)N1CCOCCOCCOCCOCCOCC1)N1C(=O)c2ccccc2C1=O (stereo not given)	1	-4	i	7	x	x
Cc1ccc(-c2cc(C(F)(F)F)c(C#N)c(SCCC#N)n2)o1	-143	4	i	-23	i	0
CCCCN1CC(COCc2ccccc2)Oc2cccc(N3CCCC3)c2S1(=O)=O (stereo not given)	-1	x	i	x	i	0
c1cnc(N2CCN(c3nc4ccccc4n4cnnc34)CC2)nc1	-2	0	i	6	i	0
CCCCCCSc1ccc([C@H]2N[C@@](CC(C)C)(C(=O)OC)[C@H]3C(=O)N(C)C(=O)[C@@H]23)cc1OC	0	5	i	2	x	x
CCc1nnc(NS(=O)(=O)c2ccc(NC(=S)NC(=O)c3cccnc3)cc2)s1	-1	2	+	5	i	1
COC(=O)c1ccc(NC(=O)C2C3C=CC(C3)C2C(=O)O)cc1 (stereo not given)	16	-9	i	6	x	x
COc1ccc2sc3c(=O)[nH]c4ccccc4c3c2c1	0	6	+	2	i	0
Cc1cc(C(=O)N/N=C/c2ccc3c(c2)OCO3)c(C)o1	2	12	i	6	x	x
Cn1c(=O)c2c(nc(NCc3ccco3)n2C/C=C/c2ccccc2)n(C)c1=O	-1	74*	i	-11	i	0
COCOCCn1cc(CN2CCS(=O)(=O)N(Cc3ccc(-c4ccc(Cl)cc4)cc3)C(CC(C)C)C2=O)nn1 (stereo not given)	0	x	+	x	i	0
CC(C)c1onc(C(=O)N(C)C2CCCCC2)c1[N+](=O)[O-]	3	-4	i	24	x	x
COC(=O)[C@@]12CCCCN1[C@H](c1ccc(-c3ccc4c(c3)OCO4)c(OC)c1)[C@@H]1C(=O)N(C)C(=O)[C@@H]12	-1	x	i	28	x	x
C[C@H](OC(=O)NCc1ccc(C(F)(F)F)cc1)[C@@H]1O[C@@]2(C)CCC[C@@H]1O2	3	x	i	0	x	x
Cc1cc(-c2cc(-c3ccc(Cl)cc3)nc(N)c2C#N)co1	-19	-7	+	-152	i	0
Cc1cc(C)cc(-n2c(C)nc3cc(C(=O)O)ccc32)c1	1	-4	i	9	x	x
SMILES	SENP1 FRET inh	Platelet DG rel	Myeloid diff 2	VLA-4 inh	Myeloid diff CP1	GFP autofluor
COC(=O)c1sc(NC(=O)c2c(-c3ccccc3)noc2C)nc1C	0	10	i	-4	x	x
CN(C)c1ccc(CNCc2cccnc2)cc1	1	-7	i	6	i	0
C=CC[N+]1(CC#Cc2ccccc2)CCCC1	-1	-6	+	-4	i	0
CCC(C)Nc1nc2c(c(=O)[nH]c(=O)n2C)n1CCC(C)C (stereo not given)	-1	-4	+	-2	i	1
Cc1ccc(C2=NCCNC2=O)c(C)c1	1	8	i	8	i	1
Cc1ccc(OCc2nnc(SCc3nc4ccccc4[nH]3)n2Cc2ccco2)cc1	-25	5	+	8	+	0
COc1ccc(OC)c(CN2CCN(C(=O)[C@@H](NC(=O)c3cccc(C)c3)C(C)C)CC2)c1	3	x	i	-4	x	x
Clc1cccc(OCc2nc(-c3ccncc3)n[nH]2)c1	1	2	i	3	i	0
CC(=O)N1N=C(c2ccc(C)cc2)CC1c1ccc2c(c1)OCO2 (stereo not given)	-3	21	i	-4	x	x
O=C(CN1C(=O)c2ccc([N+](=O)[O-])cc2C1=O)NC1CCCCCC1	2	-8	i	4	x	x
O=C(Cn1cc(S(=O)(=O)Cc2ccc([N+](=O)[O-])cc2)c2ccccc21)N1CCOCC1	0	14	i	7	x	x
COc1cc(C)nc(NS(=O)(=O)c2ccc(C)cc2)n1	-1	3	i	7	i	0
O=[N+]([O-])c1ccccc1/C=C/CN1CCCCC1	3	5	i	38	i	0
Cc1ccc(Cc2c[nH]c(=S)s2)cc1	0	-2	+	13	i	0
Oc1ccccc1N=Cc1ccc[nH]1	6	-8	+	3	i	0
COc1ccccc1NS(=O)(=O)c1cc([N+](=O)[O-])ccc1N/N=C/c1c[nH]c2ccccc12	-24	2	+	i	i	46*
CCOC(=O)c1c(N)sc2c1CCC(C)C2 (stereo not given)	1	-23	+	9	i	1
O=C1C=CN2CCCCC2CC1 (stereo not given)	-49	x	+	19	i	5
COc1cccc(Cn2cnc3c(N)c(C)c(C)cc32)c1	1	-2	i	-15	i	0
Cc1ccc(S(=O)(=O)Nc2nc(C)cc(NN)n2)cc1	2	1	i	0	x	x
O=C(Nc1cccc(NC(=O)c2nccc3ccccc23)c1)c1ccco1	3	x	+	16	i	0
Cc1ccc(S(=O)(=O)N2CCCCC2CCNC(=O)C(=O)NCc2cccnc2)cc1 (stereo not given)	2	0	+	34	i	0
CCOc1cc(CNc2ccc(Br)cc2)cc(Br)c1OCC(=O)NC(C)(C)C	1	-9	x	6	i	0
CSc1nc(C)cc(C)c1C#N	2	7	+	1	i	0
COc1cc(CC(=O)Nc2sc3c(c2C(N)=O)CCCC3)cc(OC)c1OC	-1	-3	i	1	x	x
